In ChEMBL document CHEMBL5046239, “Development of novel phenoxyalkylpiperidines as high-affinity Sigma-1 (σ1) receptor ligands with potent anti-amnesic effect” (Eur J Med Chem, 2022):
The source made the active and inactive calls. The rule behind the calls is not given here.

Tests used:
[1] = molecular target: Sigma non-opioid intracellular receptor 1 (Cavia porcellus, UniProt Q60492); assay: Displacement of [3H](+)-pentazocine from sigma 1 receptor in guinea pig brain membranes measured after 120 mins by scintillation counting method; assay type: cell membranes, Membrane
Sigma non-opioid intracellular receptor 1, sequence (Q60492 whole entry): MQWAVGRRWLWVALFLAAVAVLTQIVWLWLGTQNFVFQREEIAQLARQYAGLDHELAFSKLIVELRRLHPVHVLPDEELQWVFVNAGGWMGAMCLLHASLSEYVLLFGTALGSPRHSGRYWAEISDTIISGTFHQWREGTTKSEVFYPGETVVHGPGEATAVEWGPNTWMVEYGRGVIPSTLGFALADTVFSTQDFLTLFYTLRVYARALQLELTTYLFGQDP

[2] = molecular target: T1, Sigma intracellular receptor 2 (Rattus norvegicus, UniProt Q5U3Y7); assay: Displacement of [3H]DTG from sigma 2 receptor in Wistar Han rat liver membranes measured after 120 mins by scintillation counting method; assay type: cell membranes, Membrane
T1 sequence (Q5U3Y7 whole entry): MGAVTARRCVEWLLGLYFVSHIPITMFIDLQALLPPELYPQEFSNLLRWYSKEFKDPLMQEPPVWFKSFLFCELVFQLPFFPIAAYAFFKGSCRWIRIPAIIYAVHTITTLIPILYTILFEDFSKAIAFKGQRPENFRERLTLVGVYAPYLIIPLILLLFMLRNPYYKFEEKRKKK

Mus musculus [3] = assay: Cognitive enhancing effect in dizocilpine induced amnesia Swiss mouse model assessed as increase in latency time at 0.03 to 0.3 mg/kg, ip pretreated for 10 mins followed by dizocilpine addition in presence of NE-100 measured after 20 mins by step-through passive avoidance test; assay type: functional, organism-based; conditions: dose 0.03-0.3 mg/kg, time 30.0 min
How it was run: (§1)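 Male Swiss OF-1 mice, 7–9 weeks old, n = 12–16 per group. Test drug given ip in saline 10 min before dizocilpine (0.15 mg/kg ip), which was given 20 min before the Y-maze session or passive avoidance training. NE-100 (1 mg/kg ip) was given at the same time as the test drug where used. Read-outs were Y-maze alternation and step-through latency at 24 h retention. Statistics were ANOVA with Dunnett's test, or Dunn's test for latency.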

Mus musculus [4] = assay: Cognitive enhancing effect in dizocilpine induced amnesia Swiss mouse model assessed as reduction in memory impairment at 0.03 to 0.3 mg/kg, ip pretreated for 10 mins followed by dizocilpine addition measured after 20 mins by Y-maze test; assay type: functional, organism-based; conditions: dose 0.03-0.3 mg/kg, time 30.0 min; how it was run: as §1
C6 = assay: Cytotoxicity against rat C6 cells assessed as cell viability measured after 48 hrs by MTT assay; assay type: functional, cell-based; conditions: C6, 48 h
Mus musculus [5] = assay: Cognitive enhancing effect in dizocilpine induced amnesia Swiss mouse model assessed as increase in latency time at 0.03 to 0.3 mg/kg, ip pretreated for 10 mins followed by dizocilpine addition measured after 20 mins by step-through passive avoidance test; assay type: functional, organism-based; conditions: dose 0.03-0.3 mg/kg, time 30.0 min; how it was run: as §1
MCF7 = assay: Cytotoxicity against human MCF7 cells assessed as cell viability measured after 48 hrs by MTT assay; assay type: functional, cell-based; conditions: MCF7, 48 h
How it was run: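 MCF7 cells grown in DMEM with 10% FBS, glutamine and pen-strep at 37 °C, 5% CO2. Seeded at 25,000 cells/well and dosed the next day at 1–100 μM for 48 h. Solvent controls included. MTT 0.5 mg/mL for 3–4 h, formazan dissolved in DMSO/EtOH, absorbance read at 570/630 nm.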

HepG2 = assay: Cytotoxicity against human HepG2 cells assessed as cell viability measured after 48 hrs by MTT assay; assay type: functional, cell-based; conditions: HepG2, 48 h
How it was run: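 HepG2 cells grown in MEM with 10% FBS, glutamine, pen-strep and NEAA at 37 °C, 5% CO2. Seeded at 25,000 cells/well and dosed the next day at 1–100 μM for 48 h. Solvent controls (EtOH, DMSO) included. MTT 0.5 mg/mL for 3–4 h, formazan dissolved in DMSO/EtOH, absorbance read at 570/630 nm.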

SH-SY5Y = assay: Cytotoxicity against human SH-SY5Y cells assessed as cell viability measured after 48 hrs by MTT assay; assay type: functional, cell-based
How it was run: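 SH-SY5Y cells grown in MEM/Ham's F12 (1:1) with 10% FBS, glutamine and pen-strep at 37 °C, 5% CO2. Seeded at 25,000 cells/well and dosed the next day at 1–100 μM for 48 h. Solvent controls included. MTT 0.5 mg/mL for 3–4 h, formazan dissolved in DMSO/EtOH, absorbance read at 570/630 nm.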

Mus musculus [6] = assay: Cognitive enhancing effect in dizocilpine induced amnesia Swiss mouse model assessed as reduction in memory impairment at 0.03 to 0.3 mg/kg, ip pretreated for 10 mins followed by dizocilpine addition in presence of NE-100 measured after 20 mins by Y-maze test; assay type: functional, organism-based; conditions: dose 0.03-0.3 mg/kg, time 30.0 min; how it was run: as §1
Mus musculus [7] = assay: Cognitive enhancing effect in dizocilpine induced amnesia Swiss mouse model assessed as increase in latency time at 1 to 10 mg/kg, ip pretreated for 10 mins followed by dizocilpine addition in presence of NE-100 measured after 20 mins by step-through passive avoidance test; assay type: functional, organism-based; conditions: dose 1-10 mg/kg, time 30.0 min; how it was run: as §1
Mus musculus [8] = assay: Cognitive enhancing effect in dizocilpine induced amnesia Swiss mouse model assessed as increase in latency time at 1 to 10 mg/kg, ip pretreated for 10 mins followed by dizocilpine addition measured after 20 mins by step-through passive avoidance test; assay type: functional, organism-based; conditions: dose 1-10 mg/kg, time 30.0 min; how it was run: as §1
Mus musculus [9] = assay: Cognitive enhancing effect in dizocilpine induced amnesia Swiss mouse model assessed as reduction in memory impairment at 1 to 10 mg/kg, ip pretreated for 10 mins followed by dizocilpine addition measured after 20 mins by Y-maze test; assay type: functional, organism-based; conditions: dose 1-10 mg/kg, time 30.0 min; how it was run: as §1
Mus musculus [10] = assay: Cognitive enhancing effect in dizocilpine induced amnesia Swiss mouse model assessed as reduction in memory impairment at 1 to 10 mg/kg, ip pretreated for 10 mins followed by dizocilpine addition in presence of NE-100 measured after 20 mins by Y-maze test; assay type: functional, organism-based; conditions: dose 1-10 mg/kg, time 30.0 min; how it was run: as §1

For `C[C@H]1CCCCN1CCOc1ccc(Cl)cc1`, the Ki [1] was 16.6 nM and the Ki [2] was 69.8 nM.
`COc1ccc(OC[C@H](C)N2CCC(C)CC2)cc1` was tested, and the Ki [1] was 1.49 nM and the Ki [2] was 723 nM.
`C[C@@H]1CCC[C@H](C)N1CCCOc1ccc(Cl)cc1` was tested, and the Ki [1] was 4.43 nM and the Ki [2] was 17.2 nM.
For `CC1CCN(CCOc2ccc(Cl)cc2)CC1`, the Activity (Mus musculus [3]) was “inactive”, the Activity (Mus musculus [4]) was “Active” and the Ki [2] was 239 nM. For the same compound, the EC50 (C6) was > 100000 nM, the Activity (Mus musculus [5]) was “Active” and the EC50 (MCF7) was > 100000 nM. The EC50 (HepG2) was > 100000 nM, the EC50 (SH-SY5Y) was > 100000 nM and the Activity (Mus musculus [6]) was “inactive”.
Work on `COc1ccc(OCCN2CCCC[C@H]2C)cc1` yielded a Ki [1] of 35.9 nM and a Ki [2] of 300 nM.
Compound `CC1CCN([C@@H](C)COc2ccc(Cl)cc2)CC1` has a Ki [1] of 0.34 nM and a Ki [2] of 186 nM.
In the case of `C[C@@H]1CCC[C@H](C)N1CCOc1ccc(Cl)cc1`, the Ki [1] is reported as 59.4 nM and the Ki [2] is reported as 116 nM.
With `COc1ccc(OCCN2C(C)(C)CCCC2(C)C)cc1` the Ki [1] was > 5000 nM, the Ki [2] was 809 nM and the EC50 (C6) was > 100000 nM.
With `CC1(C)CCCC(C)(C)N1CCOc1ccc(Cl)cc1` the Ki [1] was > 5000 nM, the Ki [2] was 411 nM and the EC50 (C6) was > 100000 nM.
`CC1CCN([C@H](C)COc2ccc(Cl)cc2)CC1` was tested, and the Ki [1] was 1.18 nM, the Ki [2] was 52.3 nM and the EC50 (C6) was > 100000 nM.
With `COc1ccc(OCCN2CCCC[C@@H]2C)cc1` the Ki [1] was 43.4 nM and the Ki [2] was 175 nM.
`COc1ccc(OCCN2[C@H](C)CCC[C@@H]2C)cc1` gave a Ki [1] of 379 nM and a Ki [2] of 636 nM.
`COc1ccc(OCCCN2[C@H](C)CCC[C@@H]2C)cc1` showed a Ki [1] of 23.5 nM and a Ki [2] of 52.5 nM.
`COc1ccc(OCCN2CCC(C)CC2)cc1` was tested, and the Ki [1] was 0.89 nM, the Activity (Mus musculus [7]) was “inactive” and the Ki [2] was 170 nM. The Activity (Mus musculus [8]) was “Active”, the EC50 (C6) was > 100000 nM and the EC50 (MCF7) was > 100000 nM. For the same compound, the Activity (Mus musculus [9]) was “Active”, the Activity (Mus musculus [10]) was “inactive” and the EC50 (HepG2) was > 100000 nM. For the same compound, the EC50 (SH-SY5Y) was > 100000 nM.
`C[C@@H]1CCCCN1CCOc1ccc(Cl)cc1` gave a Ki [1] of 20.6 nM and a Ki [2] of 77.8 nM.
In the case of `COc1ccc(OC[C@@H](C)N2CCC(C)CC2)cc1`, the Ki [1] is reported as 1.16 nM, the Ki [2] is reported as 187 nM and the EC50 (C6) is reported as > 100000 nM.
